Measurements collected from several papers.
Compare with care: the assays were run in different laboratories.
ALK L1196M: ALK tyrosine kinase receptor (ALK, Homo sapiens, UniProt Q9UM73, L1196M)
ALK: ALK tyrosine kinase receptor (ALK, Homo sapiens, UniProt Q9UM73)
ALK C1156Y: ALK tyrosine kinase receptor (ALK, Homo sapiens, UniProt Q9UM73, C1156Y)

| Structure (SMILES) | target | read-out | method | tested at | remaining binding |
| --- | --- | --- | --- | --- | --- |
| Cc1cnc(Nc2ccc(C(=O)N3CCC(N4CCCC4)CC3)cc2)nc1-c1cc2ccccc2s1 | ALK L1196M | binding | competition with immobilised ligand | 1 µM | 82% |
| COc1ncc2cc3ccccc3nc2c1C#N | ALK L1196M | cell-free assay | competition with immobilised ligand | 5 µM | 94% |
| CC1CCCN1c1nccc(-c2cnn3ncccc23)n1 (stereo not shown) | ALK | binding | – | 1 µM | 69% |
| CC(C)(C)c1ccc(-c2nc(CBr)nn2-c2cccc(O)c2)cc1 | ALK | cell-free assay | competition with immobilised ligand | 10 µM | 78% |
| C[C@@H]1CN(c2cc(-c3nn(C)c4ccc(OC5(C)CC5)cc34)ncn2)C[C@H](C)O1 | ALK L1196M | cell-free assay | competition with immobilised ligand | 1 µM | 98% |
| COc1cnc(Nc2cccc(S(N)(=O)=O)c2)nc1N1CCN(c2ccccc2)CC1 | ALK | binding | competition with immobilised ligand | 1 µM | 78% |
| c1cnn2ncc(-c3ccnc(N4CCC45COC5)n3)c2c1 | ALK C1156Y | binding | – | 1 µM | 73% |
| O=C(c1ccc(Nc2nccc(-c3cc4ccccc4s3)n2)cc1)N1CCC(N2CCCC2)CC1 | ALK L1196M | binding | competition with immobilised ligand | 1 µM | 80% |
| CN(C)c1nccc(-c2cnc3ncccn23)n1 | ALK C1156Y | binding | – | 1 µM | 82% |
| C[C@@H](c1ccc(-n2cnc3c(N)ncnc32)cc1)N1CCc2nn(C)c(Cc3ccccc3)c2C1=O | ALK L1196M | binding | competition with immobilised ligand | 0.1 µM | 60% |
| CC(=O)N1CCC(c2ccc(C(=O)NC3=NCCN3)cc2C(F)(F)F)CC1 | ALK C1156Y | cell-free assay | competition with immobilised ligand | 1 µM | 100% |
| CNC(=O)[C@@H]1CC[C@@H](n2c(-c3ccc4cnccc4c3)nc3ccc(C(=O)NCc4cccc(C(N)=O)c4)cc32)C1 | ALK | binding | competition with immobilised ligand | 1 µM | 100% |
| C=CC(=O)N1CCC(C(=O)NCC(=O)N2CCN(c3nc(-c4cnc(N)nc4C(F)F)nc(N4CCOCC4)n3)CC2)CC1 | ALK L1196M | binding | competition with immobilised ligand | 1 µM | 79% |
| C[C@H](c1ccc(F)cc1)N(Cc1cccc(C(=O)O)c1)C(=O)c1cnc2ccccc2c1 | ALK L1196M | cell-free assay | competition with immobilised ligand | 1 µM | 76% |
| O=C(NCCCN1CCOCC1)c1ccc(Nc2ncc(Cl)c(-c3ccc(Cl)s3)n2)cc1 | ALK C1156Y | binding | competition with immobilised ligand | 1 µM | 61% |
| c1cncc(-c2cccc(Nc3nccc(NC4CCCCC4)n3)c2)c1 | ALK | binding | competition with immobilised ligand | 10 µM | 62% |
| COc1ccc2c(c1)O[C@H](c1ccc(OC)c(OC)c1)C[C@@H]2NC(=O)C1(c2ccc3c(c2)OC(F)(F)O3)CC1 | ALK | cell-free assay | competition with immobilised ligand | 1 µM | 100% |

| Structure (SMILES) | target | read-out | method | tested at | remaining binding |
| --- | --- | --- | --- | --- | --- |
| O=C(Nc1c[nH]nc1C(=O)NC1CCNCC1)c1cc(F)cc(F)c1 | ALK L1196M | binding | competition with immobilised ligand | 1 µM | 100% |
| CO[C@H]1CC[C@H](CNc2ccc(S(=O)(=O)NC(=O)c3ccc(N4CCN(CC5=C(c6ccc(Cl)cc6)CC(C)(C)CC5)CC4)cc3Oc3cnc4[nH]ccc4c3)cc2[N+](=O)[O-])CC1 | ALK C1156Y | cell-free assay | competition with immobilised ligand | 1 µM | 100% |
| CN1CCN(c2ccc(Nc3nccc(-c4cccc([N+](=O)[O-])c4)n3)cc2C(F)(F)F)CC1 | ALK C1156Y | binding | – | 10 µM | 42% |
| C[C@@H]1CN(c2ccc3ncc(-c4ccc5[nH]nc(C6CC6)c5c4)n3n2)C[C@H](C)O1 | ALK | binding | competition with immobilised ligand | 50 nM | 64% |
| O=C(NCC1CCOCC1)c1n[nH]cc1NC(=O)c1c(F)cccc1F | ALK | binding | competition with immobilised ligand | 1 µM | 93% |
| O=C(NCc1ncc(C(F)(F)F)cc1Cl)c1ccc2c(c1)C1(CCS(=O)(=O)CC1)[C@H](C1CC1)N2S(=O)(=O)c1ccc(F)cc1 | ALK C1156Y | cell-free assay | competition with immobilised ligand | 1 µM | 82% |
| CN(C)c1ncc(F)c(-c2cnn3ncccc23)n1 | ALK C1156Y | binding | – | 1 µM | 80% |
| CN1CCN(c2ccc(Nc3nccc(-c4ccccc4)n3)cc2C(F)(F)F)CC1 | ALK C1156Y | binding | – | 10 µM | 60% |
| Nc1ncc2c(n1)-c1c([nH]c3ccc(C#CC4CC4)cc13)CCCC2 | ALK L1196M | binding | competition with immobilised ligand | 1 µM | 86% |
| O=C(c1ccc(Nc2ncc(Cl)c(-c3cc4ccccc4s3)n2)cc1)N1CCC(N2CCCC2)CC1 | ALK L1196M | binding | competition with immobilised ligand | 1 µM | 100% |
| Cc1c(NC(=O)c2cc(C(N)=O)nc3cc(F)ccc23)c(C(F)(F)F)nn1Cc1ccc(C(C)(C)C)cc1 | ALK | cell-free assay | competition with immobilised ligand | 1 µM | 96% |
| CN(C)c1nccc(-c2cnn3ncccc23)n1 | ALK L1196M | binding | – | 1 µM | 100% |
| O=C(NCCCN1CCOCC1)c1ccc(Nc2nccc(-c3cc4ccccc4s3)n2)cc1 | ALK L1196M | binding | competition with immobilised ligand | 1 µM | 100% |
| C[C@H]1CCN(c2nccc(-c3cnn4ncccc34)n2)C1 | ALK C1156Y | binding | – | 1 µM | 99% |
| COc1cnc(Nc2cccc(S(N)(=O)=O)c2)nc1N1CCN(c2ccccc2)C(=O)C1 | ALK L1196M | binding | competition with immobilised ligand | 1 µM | 81% |
| Cc1cnn2ncc(-c3ccnc(N(C)C)n3)c2c1 | ALK C1156Y | binding | – | 1 µM | 100% |
| CN([C@@H]1CCc2c(CC(=O)O)c3cc(S(C)(=O)=O)ccc3n2C1)S(=O)(=O)c1ccc(F)cc1 | ALK L1196M | cell-free assay | competition with immobilised ligand | 1 µM | 89% |
